In the M2OR odorant receptor database:

Columns and labels:
Conditions in all cases: stereoisomer not certain
OR51I2 (Homo sapiens) = molecular target: T1, OR51I2 (Homo sapiens) (UniProt Q9H344)
T1 sequence (whole entry): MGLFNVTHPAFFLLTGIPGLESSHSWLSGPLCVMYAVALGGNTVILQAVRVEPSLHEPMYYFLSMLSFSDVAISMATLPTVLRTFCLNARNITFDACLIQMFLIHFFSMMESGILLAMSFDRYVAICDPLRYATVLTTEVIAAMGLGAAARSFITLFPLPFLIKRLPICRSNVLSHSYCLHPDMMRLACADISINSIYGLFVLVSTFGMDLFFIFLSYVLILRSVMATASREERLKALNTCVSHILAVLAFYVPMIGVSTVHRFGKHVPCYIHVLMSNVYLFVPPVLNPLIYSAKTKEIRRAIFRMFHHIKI
Method in brief: (§1)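 Whether a receptor–molecule pair is responsive (active) rests on the original authors' judgment that its measured signal was statistically different from baseline. Pairs without that judgment are non-responsive (inactive). Sources used varied assay methods, commonly transient luciferase assays in mammalian cell lines.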

OR51J1 (Homo sapiens) = molecular target: T2, OR51J1 (Homo sapiens) (UniProt Q9H342)
T2 sequence (whole entry): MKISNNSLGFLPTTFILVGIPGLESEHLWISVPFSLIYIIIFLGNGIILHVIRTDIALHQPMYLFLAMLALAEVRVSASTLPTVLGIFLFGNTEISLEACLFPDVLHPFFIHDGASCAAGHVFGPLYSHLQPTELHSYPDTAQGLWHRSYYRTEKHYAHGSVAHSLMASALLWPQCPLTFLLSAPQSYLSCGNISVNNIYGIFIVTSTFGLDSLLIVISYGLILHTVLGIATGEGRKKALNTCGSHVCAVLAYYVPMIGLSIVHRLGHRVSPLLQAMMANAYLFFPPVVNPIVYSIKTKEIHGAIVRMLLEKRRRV
Method in brief: as §1

OR51L1 (Homo sapiens) = molecular target: T3, OR51L1 (Homo sapiens) (UniProt Q8NGJ5)
T3 sequence (whole entry): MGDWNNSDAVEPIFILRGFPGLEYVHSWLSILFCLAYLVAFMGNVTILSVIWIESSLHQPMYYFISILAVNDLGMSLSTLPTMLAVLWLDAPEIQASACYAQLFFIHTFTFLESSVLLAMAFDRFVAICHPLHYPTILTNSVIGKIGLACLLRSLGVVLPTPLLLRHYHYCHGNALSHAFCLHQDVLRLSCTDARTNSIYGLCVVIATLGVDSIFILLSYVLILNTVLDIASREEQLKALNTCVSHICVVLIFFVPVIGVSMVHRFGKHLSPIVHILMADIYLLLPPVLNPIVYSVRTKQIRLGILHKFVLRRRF
Method in brief: as §1

OR51M1 (Homo sapiens) = molecular target: T4, OR51M1 (Homo sapiens) (UniProt Q9H341)
T4 sequence (whole entry): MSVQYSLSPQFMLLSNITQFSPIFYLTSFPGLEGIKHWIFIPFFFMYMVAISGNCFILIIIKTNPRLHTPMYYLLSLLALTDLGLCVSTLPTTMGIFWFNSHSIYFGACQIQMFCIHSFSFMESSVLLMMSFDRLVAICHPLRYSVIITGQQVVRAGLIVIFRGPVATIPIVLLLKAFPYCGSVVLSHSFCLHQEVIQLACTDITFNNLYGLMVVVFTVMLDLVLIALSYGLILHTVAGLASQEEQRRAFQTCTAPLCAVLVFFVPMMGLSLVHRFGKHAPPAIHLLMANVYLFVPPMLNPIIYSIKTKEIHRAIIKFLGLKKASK
Method in brief: as §1

OR51Q1 (Homo sapiens) = molecular target: T5, OR51Q1 (Homo sapiens) (UniProt Q8NH59)
T5 sequence (whole entry): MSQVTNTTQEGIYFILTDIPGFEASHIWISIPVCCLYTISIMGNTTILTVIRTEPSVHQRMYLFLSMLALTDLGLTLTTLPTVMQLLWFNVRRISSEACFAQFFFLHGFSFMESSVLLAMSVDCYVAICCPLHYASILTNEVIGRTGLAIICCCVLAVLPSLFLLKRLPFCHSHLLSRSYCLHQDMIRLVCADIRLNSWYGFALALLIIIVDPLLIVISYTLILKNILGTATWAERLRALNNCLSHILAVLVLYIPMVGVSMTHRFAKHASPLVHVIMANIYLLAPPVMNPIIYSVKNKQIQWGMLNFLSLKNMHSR
Method in brief: as §1

OR51S1 (Homo sapiens) = molecular target: T6, OR51S1 (Homo sapiens) (UniProt Q8NGJ8)
T6 sequence (whole entry): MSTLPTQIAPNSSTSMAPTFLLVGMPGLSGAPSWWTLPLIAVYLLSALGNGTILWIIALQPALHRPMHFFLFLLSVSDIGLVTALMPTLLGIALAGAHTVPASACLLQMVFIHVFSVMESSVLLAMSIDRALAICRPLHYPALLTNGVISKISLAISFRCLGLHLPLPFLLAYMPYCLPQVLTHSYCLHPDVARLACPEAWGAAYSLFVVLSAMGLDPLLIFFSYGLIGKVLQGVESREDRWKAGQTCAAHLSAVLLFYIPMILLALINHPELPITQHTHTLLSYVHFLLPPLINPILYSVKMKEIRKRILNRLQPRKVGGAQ
Method in brief: as §1

OR51T1 (Homo sapiens) = molecular target: T7, OR51T1 (Homo sapiens) (UniProt Q8NGJ9)
T7 sequence (whole entry): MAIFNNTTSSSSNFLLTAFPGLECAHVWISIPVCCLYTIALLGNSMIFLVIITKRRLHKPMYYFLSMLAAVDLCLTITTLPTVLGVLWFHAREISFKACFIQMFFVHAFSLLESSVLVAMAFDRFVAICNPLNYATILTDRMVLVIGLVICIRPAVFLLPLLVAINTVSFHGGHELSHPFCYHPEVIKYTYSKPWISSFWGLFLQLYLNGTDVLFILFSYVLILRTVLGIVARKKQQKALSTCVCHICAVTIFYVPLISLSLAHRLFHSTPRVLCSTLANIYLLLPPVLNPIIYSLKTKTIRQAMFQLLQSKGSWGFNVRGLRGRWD
Method in brief: as §1

OR51V1 (Homo sapiens) = molecular target: T8, OR51V1 (Homo sapiens) (UniProt Q9H2C8)
T8 sequence (whole entry): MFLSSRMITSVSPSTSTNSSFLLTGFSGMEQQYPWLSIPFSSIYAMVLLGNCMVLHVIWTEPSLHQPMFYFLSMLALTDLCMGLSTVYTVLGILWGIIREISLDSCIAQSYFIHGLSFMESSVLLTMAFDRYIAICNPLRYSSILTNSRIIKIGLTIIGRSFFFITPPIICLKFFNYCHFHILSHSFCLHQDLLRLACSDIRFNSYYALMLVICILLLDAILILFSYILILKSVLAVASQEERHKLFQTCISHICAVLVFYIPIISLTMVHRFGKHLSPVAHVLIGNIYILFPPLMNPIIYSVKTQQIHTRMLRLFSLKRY
Method in brief: as §1

OR52A1 (Homo sapiens) = molecular target: T9, OR52A1 (Homo sapiens) (UniProt Q9UKL2)
T9 sequence (whole entry): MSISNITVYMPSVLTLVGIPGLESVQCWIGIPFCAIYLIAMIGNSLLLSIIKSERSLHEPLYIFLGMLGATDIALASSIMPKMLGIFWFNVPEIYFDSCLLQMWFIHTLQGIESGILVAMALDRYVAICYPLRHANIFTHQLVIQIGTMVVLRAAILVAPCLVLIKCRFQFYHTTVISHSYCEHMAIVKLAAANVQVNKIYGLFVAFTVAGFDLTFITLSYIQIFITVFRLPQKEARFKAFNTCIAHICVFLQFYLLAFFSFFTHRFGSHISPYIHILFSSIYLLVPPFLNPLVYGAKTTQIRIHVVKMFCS
Method in brief: as §1

OR52A4P (Homo sapiens) = molecular target: T10, OR52A4P (Homo sapiens) (UniProt A6NMU1)
T10 sequence (whole entry): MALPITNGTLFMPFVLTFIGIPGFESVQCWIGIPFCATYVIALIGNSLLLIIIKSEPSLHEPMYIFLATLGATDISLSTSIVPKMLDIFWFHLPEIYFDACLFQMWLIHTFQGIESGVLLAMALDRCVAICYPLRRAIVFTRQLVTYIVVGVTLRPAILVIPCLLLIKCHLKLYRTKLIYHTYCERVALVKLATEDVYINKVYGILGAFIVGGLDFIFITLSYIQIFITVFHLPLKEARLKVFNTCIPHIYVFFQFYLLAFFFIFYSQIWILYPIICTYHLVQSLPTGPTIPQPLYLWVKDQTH
Method in brief: as §1

OR52A5 (Homo sapiens) = molecular target: T11, OR52A5 (Homo sapiens) (UniProt Q9H2C5)
T11 sequence (whole entry): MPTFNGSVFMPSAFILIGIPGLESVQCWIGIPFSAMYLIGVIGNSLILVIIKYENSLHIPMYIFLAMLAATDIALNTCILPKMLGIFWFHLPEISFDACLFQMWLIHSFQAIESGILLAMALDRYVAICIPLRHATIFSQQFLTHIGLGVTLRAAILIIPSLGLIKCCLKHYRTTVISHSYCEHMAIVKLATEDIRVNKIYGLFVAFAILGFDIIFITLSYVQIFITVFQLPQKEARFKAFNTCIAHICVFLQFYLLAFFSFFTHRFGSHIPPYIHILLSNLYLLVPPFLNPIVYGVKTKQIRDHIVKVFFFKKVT
Method in brief: as §1

OR52B2 (Homo sapiens) = molecular target: T12, OR52B2 (Homo sapiens) (UniProt Q96RD2)
T12 sequence (whole entry): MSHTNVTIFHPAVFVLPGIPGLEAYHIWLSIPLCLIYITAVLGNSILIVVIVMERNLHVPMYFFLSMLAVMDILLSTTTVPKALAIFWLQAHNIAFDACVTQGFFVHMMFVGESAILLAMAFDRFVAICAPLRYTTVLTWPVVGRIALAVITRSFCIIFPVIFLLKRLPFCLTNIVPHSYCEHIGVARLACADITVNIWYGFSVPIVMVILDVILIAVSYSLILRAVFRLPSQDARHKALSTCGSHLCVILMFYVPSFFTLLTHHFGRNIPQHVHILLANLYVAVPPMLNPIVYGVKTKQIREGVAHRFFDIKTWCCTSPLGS
Method in brief: as §1

OR52B4 (Homo sapiens) = molecular target: T13, OR52B4 (Homo sapiens) (UniProt Q8NGK2)
T13 sequence (whole entry): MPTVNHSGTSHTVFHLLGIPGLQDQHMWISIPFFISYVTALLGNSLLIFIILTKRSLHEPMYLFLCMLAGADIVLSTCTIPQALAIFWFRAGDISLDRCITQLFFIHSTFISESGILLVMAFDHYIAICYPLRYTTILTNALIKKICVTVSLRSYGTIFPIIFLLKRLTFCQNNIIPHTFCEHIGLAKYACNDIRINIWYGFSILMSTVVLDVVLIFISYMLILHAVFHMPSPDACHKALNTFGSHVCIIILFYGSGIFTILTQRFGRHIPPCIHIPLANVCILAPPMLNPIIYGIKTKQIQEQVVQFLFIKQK
Method in brief: as §1

OR52B6 (Homo sapiens) = molecular target: T14, OR52B6 (Homo sapiens) (UniProt Q8NGF0)
T14 sequence (whole entry): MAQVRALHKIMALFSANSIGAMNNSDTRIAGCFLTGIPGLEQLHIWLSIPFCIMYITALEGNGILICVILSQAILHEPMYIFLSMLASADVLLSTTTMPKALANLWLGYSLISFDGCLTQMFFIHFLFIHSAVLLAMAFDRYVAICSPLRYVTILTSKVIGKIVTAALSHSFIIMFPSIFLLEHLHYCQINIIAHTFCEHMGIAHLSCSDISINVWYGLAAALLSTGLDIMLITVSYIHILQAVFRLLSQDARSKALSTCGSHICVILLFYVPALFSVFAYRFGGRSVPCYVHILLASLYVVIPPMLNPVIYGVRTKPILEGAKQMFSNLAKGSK
Method in brief: as §1

OR52D1 (Homo sapiens) = molecular target: T15, OR52D1 (Homo sapiens) (UniProt Q9H346)
T15 sequence (whole entry): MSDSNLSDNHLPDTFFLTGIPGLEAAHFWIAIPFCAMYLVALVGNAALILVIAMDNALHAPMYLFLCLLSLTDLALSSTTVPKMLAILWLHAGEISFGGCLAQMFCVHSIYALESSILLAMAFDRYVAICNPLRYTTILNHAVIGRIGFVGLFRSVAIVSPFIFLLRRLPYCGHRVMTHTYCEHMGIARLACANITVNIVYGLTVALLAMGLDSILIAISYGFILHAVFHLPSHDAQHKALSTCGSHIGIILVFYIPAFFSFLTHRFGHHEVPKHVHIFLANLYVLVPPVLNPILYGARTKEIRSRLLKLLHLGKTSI
Method in brief: as §1

OR52E2 (Homo sapiens) = OR52E2 (Homo sapiens) (UniProt Q8NGJ4)
Chain of OR52E2 (Homo sapiens) (Q8NGJ4 whole entry): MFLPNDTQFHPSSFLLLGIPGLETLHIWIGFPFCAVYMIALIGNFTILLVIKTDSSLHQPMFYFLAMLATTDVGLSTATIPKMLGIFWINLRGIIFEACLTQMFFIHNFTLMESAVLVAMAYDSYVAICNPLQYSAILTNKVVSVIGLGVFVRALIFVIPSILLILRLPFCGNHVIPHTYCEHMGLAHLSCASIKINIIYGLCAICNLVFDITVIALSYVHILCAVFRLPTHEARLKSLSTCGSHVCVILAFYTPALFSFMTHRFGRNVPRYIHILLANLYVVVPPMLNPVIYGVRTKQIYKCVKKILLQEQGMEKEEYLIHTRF
Method in brief: as §1

OR52E4 (Homo sapiens) = OR52E4 (Homo sapiens) (UniProt Q8NGH9)
Chain of OR52E4 (Homo sapiens) (Q8NGH9 whole entry): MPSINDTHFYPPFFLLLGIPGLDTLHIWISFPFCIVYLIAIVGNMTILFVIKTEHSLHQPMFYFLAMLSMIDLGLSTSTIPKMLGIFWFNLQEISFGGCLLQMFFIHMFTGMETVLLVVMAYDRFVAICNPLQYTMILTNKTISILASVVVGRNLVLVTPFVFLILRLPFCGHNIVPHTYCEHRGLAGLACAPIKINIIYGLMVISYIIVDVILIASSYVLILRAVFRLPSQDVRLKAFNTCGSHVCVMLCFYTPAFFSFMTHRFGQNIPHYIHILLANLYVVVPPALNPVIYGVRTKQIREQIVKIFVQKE
Method in brief: as §1

OR52E5 (Homo sapiens) = OR52E5 (Homo sapiens) (UniProt Q8NH55)
Chain of OR52E5 (Homo sapiens) (Q8NH55 whole entry): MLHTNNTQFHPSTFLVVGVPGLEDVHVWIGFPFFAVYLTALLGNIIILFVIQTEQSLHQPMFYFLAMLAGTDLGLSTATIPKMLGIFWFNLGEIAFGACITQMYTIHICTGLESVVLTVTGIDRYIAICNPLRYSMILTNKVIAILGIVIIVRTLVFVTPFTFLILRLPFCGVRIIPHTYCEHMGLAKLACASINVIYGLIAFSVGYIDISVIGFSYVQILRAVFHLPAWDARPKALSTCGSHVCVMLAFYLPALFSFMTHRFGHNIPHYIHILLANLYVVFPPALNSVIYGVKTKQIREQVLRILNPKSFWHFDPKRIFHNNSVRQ
Method in brief: as §1

OR52E6 (Homo sapiens) = OR52E6 (Homo sapiens) (UniProt Q96RD3)
Chain of OR52E6 (Homo sapiens) (Q96RD3 whole entry): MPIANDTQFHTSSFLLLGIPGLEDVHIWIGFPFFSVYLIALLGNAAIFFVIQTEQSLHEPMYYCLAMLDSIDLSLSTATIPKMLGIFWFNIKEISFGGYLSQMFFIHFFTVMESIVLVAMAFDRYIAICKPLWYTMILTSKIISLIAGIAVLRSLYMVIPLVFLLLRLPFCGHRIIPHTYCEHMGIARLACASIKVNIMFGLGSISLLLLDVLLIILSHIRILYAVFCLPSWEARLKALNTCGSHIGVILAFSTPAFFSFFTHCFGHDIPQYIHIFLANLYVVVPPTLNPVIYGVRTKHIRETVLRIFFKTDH
Method in brief: as §1

OR52E1 (Homo sapiens) = OR52E1 (Homo sapiens) (UniProt Q8NGJ3)
Chain of OR52E1 (Homo sapiens) (Q8NGJ3 whole entry): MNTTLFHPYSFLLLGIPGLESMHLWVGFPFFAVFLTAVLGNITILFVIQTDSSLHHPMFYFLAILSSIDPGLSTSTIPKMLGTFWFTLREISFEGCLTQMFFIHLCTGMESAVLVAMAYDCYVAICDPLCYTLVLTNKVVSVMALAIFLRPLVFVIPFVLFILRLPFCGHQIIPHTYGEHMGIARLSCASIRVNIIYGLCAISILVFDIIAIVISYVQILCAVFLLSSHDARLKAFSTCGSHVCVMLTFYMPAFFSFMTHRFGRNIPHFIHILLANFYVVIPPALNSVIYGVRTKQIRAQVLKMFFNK
Method in brief: as §1

Measured: odorant receptor agonist call;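 also: active if original authors judged signal statistically different from baseline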

CCCCCC1CCCC(=O)O1 (configuration not stated)
active: OR52D1 (Homo sapiens)
not listed: OR52E1 (Homo sapiens)
inactive: all other assays above

CCCCCC(=O)C(C)C(C)=O (configuration not stated)
not listed: OR52E1 (Homo sapiens)
inactive: all other assays above

CCCCCCC=CCCC=O
not listed: OR52A4P (Homo sapiens)
inactive: all other assays above

C=C(C)C1CCC(C)C(=O)C1 (configuration not stated)
inactive: OR51L1 (Homo sapiens)

COc1cc(C(=O)O)ccc1O
inactive: OR51L1 (Homo sapiens)

CC(CO)CS (configuration not stated)
not listed: OR52E1 (Homo sapiens)
inactive: all other assays above

CCCCCC1=C(C)CCC1=O
inactive: OR51L1 (Homo sapiens)

CCCCOC(=O)C(C)OC(=O)CCC (configuration not stated)
inactive: OR51L1 (Homo sapiens)

Cc1cnc(C)c(C)n1
not listed: OR51T1 (Homo sapiens) | OR52A4P (Homo sapiens) | OR52E5 (Homo sapiens)
inactive: all other assays above
